Where two headings read alike, the source gives them in different places. Square brackets hold non-standard residues; d marks the D form. Peptide text beside a SMILES is read from it. Orn(N5-OH,N5-Ac) = CC(=O)N(O)CCC[C@H](N)C(=O)O
Legend:
YxeB-L142-6×His [1] = target: T1, YxeB-L142-6×His (Bacillus cereus, UniProt Q81IK3); assay: Fluorescence quenching; assay type: binding
T1 sequence (Q81IK3 19-306): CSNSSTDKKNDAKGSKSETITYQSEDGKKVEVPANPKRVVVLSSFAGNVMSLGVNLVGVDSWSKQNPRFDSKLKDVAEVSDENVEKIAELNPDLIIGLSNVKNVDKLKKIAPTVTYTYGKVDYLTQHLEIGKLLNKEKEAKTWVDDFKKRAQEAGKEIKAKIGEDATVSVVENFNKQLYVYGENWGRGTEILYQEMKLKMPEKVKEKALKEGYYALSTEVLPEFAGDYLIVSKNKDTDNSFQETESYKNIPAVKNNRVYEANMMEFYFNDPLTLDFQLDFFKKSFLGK

YxeB-S142-6×His [2] = target: T2, YxeB-S142-6×His (Bacillus cereus, UniProt Q81IK3, L142S); assay: Fluorescence quenching; assay type: binding
T2 sequence (Q81IK3 19-306 L142S): T1 sequence (Q81IK3 19-306)

YxeB-S142-6×His [3] = target: T2, YxeB-S142-6×His; assay: Substrate binding assay using RP-HPLC; conditions: bound = substrate detected in the protein complex analyzed by RP-HPLC
Summary of the method: (§1)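 His-tagged protein (2 μM) was bound to Ni-agarose beads in TBS over 2 h at RT. Substrate was added for 10 min at RT: 10 μM metal complex or 20 μM apo-ligand. Pellets were washed twice, then extracted with 20% acetonitrile (Ga complex) or 0.1% TFA for 20 min. C18 RP-HPLC at 220 nm followed, with a 0–25% acetonitrile gradient.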

[4] = cited from earlier work
[5] = tested on: DFO:YxeB-L142-6×His complex; assay: Iron exchange experiment in vitro analysed by RP-HPLC; assay type: biochemical, Bacillus cereus; conditions: for metal exchange rate (FO formed): 0.2 nmol/mL added; for FO bound to YxeB (iron transferred to DFO): 0.2 nmol/mL metal–substrate added to YxeB:DFO, 40 min incubation
YxeB-L142-6×His [6] = target: T1, YxeB-L142-6×His; assay: Substrate binding assay using RP-HPLC; conditions: bound = substrate detected in the protein complex analyzed by RP-HPLC
Summary of the method: as §1

TC137 strain [7] = assay: Growth assay in iron-limited minimum medium; assay type: cell-based, Bacillus cereus; conditions: 10 or 100 nM siderophore in iron-limited minimum medium
TC137 strain [8] = assay: Disc diffusion assay; assay type: cell-based, Bacillus cereus; conditions: 10 nmol infused in the disc (supplement: 10 pmol)
Summary of the method: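 Sterile filter discs were loaded with 10 nmol siderophore; 6 μL DMSO served as the negative control. Growth was scored around each disc.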

YxeB-S142-6×His [9] = target: T2, YxeB-S142-6×His; conditions: calculated previously; cited from earlier work
[10] = tested on: DFO:YxeB-L/S142-6×His complex; assay: ICP exchange or displacement assay, text statements covering both variants; assay type: biochemical, Bacillus cereus; conditions: 0.2 μM added; for metal (Ga, Fe, Cr) contained in the YxeB complexes: both YxeB-L142 and -S142 complexes; for amounts of metal transferred after 5 min incubation: both variants; for Ga and Fe transferred to the DFO:YxeB complex: within the 5 min incubation time
Summary of the method: (§2)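 2 μM His-tagged YxeB variant, 4 μM DFO and Ni-agarose beads were shaken 2 h at RT in TBS (25 mM Tris-HCl, pH 7.4). Then 0.2 μM (final) Fe-, Ga- or Cr-hydroxamate was added at RT. Pellets collected at 0–30 min were digested overnight in 3.5% nitric acid and measured by ICP with 0.1 ppm Eu internal standard. Results are the mean of three experiments, with standard errors.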

YxeB-L142-6×His [11] = target: T1, YxeB-L142-6×His; conditions: calculated previously; cited from earlier work
[12] = tested on: DFO:YxeB-L142-6×His complex; assay: Fe-/Ga-/Cr-DFO substrate binding; assay type: biochemical, Bacillus cereus; conditions: ICP analysis; for metal exchange rates or displaced substrate rates: 0.2 nmol/mL added, 30 min incubation; for substrates bound to YxeB except DFO: 0.2 nmol/mL metal–substrate added to YxeB:DFO, after 30 min incubation
Summary of the method: as §2

[13] = tested on: DFO:YxeB-S142-6×His complex; assay: Fe-/Ga-/Cr-DFO substrate binding; assay type: biochemical, Bacillus cereus; conditions: ICP analysis; for metal exchange rates or displaced substrate rates: 0.2 nmol/mL added, 30 min incubation; for substrates bound to YxeB except DFO: 0.2 nmol/mL metal–substrate added to YxeB:DFO, after 30 min incubation
Summary of the method: as §2

[14] = Iron exchange experiment without the YxeB protein; conditions: 0.2 μM AcFO, 4 μM DFO, no protein; up to 24 h
Summary of the method: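 No protein was present: 4 μM DFO and 0.2 μM acetylated ferrioxamine (final concentrations) were mixed in TBS at RT. Samples taken at 0 and 5 min and at 1, 3 and 24 h went directly onto C18 RP-HPLC (0.1% TFA/acetonitrile, 0–25% over 50 min, 220 nm).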

[15] = tested on: DFO:YxeB-S142-6×His complex; assay: Iron exchange experiment in vitro analysed by RP-HPLC; assay type: biochemical, Bacillus cereus
Summary of the method: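 His-tagged YxeB (2 μM), 4 μM DFO and Ni-agarose beads were mixed 2 h at RT in TBS, then given 0.2 μM (final) acetylated ferrioxamine. Pelleted aliquots were washed twice and eluted 20 min in 0.01% TFA. Eluates ran on C18 RP-HPLC (0.1% TFA/acetonitrile, 0–25% over 50 min, 220 nm) to quantify bound ligands.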

[16] = tested on: wild-type strains, TC128 and TC129; assay: Cr-DFO and Ga-DFO import, metal in cells measured by ICP; assay type: cell-based, Bacillus cereus; conditions: 2 μM metal complex added in the culture
Summary of the method: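 B. cereus cultures at OD600 0.8–1.3 received 2 μM metal–siderophore complex. Incubation was 120 min for Cr and 80 min for Ga, by which point OD600 was 1.6–2.1. Cell-associated Cr or Ga was then quantified by ICP. Values are the average of two independent experiments, with standard errors.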

[17] = read-out: Kd (nM) by FQ assay, calculated using fluorescence quenching data previously described
[18] = read-out: Kd (nM) by FQ assay, calculated by Hyperquad, SD in parentheses

Compound: CC(=O)N(O)CCC[C@@H]1NC(=O)CNC(=O)CNC(=O)CNC(=O)[C@H](CCCN(O)C(C)=O)NC(=O)[C@H](CCCN(O)C(C)=O)NC1=O.[Fe+3] [Fch, ferrichrome] (cyclo(GGG[Orn(N5-OH,N5-Ac)][Orn(N5-OH,N5-Ac)][Orn(N5-OH,N5-Ac)]))
- Kd (YxeB-L142-6×His [1]; [17]): 43 nM
- Kd (YxeB-S142-6×His [2]; [17]): 29.3 nM
- binding assay (HPLC) (YxeB-S142-6×His [3]): bound ^d
- pFe^III [4]: 25.2
- Fch bound to YxeB (displacement) ([5]; RP-HPLC, 0.2 nmol/mL Fch added, 40 min): 0.037 nmol/mL sample
- metal exchange rate (FO formed) ([5]; RP-HPLC, 40 min): 0%
- FO bound to YxeB (iron transferred to DFO) ([5]; RP-HPLC): 0 nmol/mL sample
- amount of Fch bound to the protein ([5]; displacement mechanism, 0.2 μM Fch, 40 min): 0.037 µM
- binding assay (HPLC) (YxeB-L142-6×His [6]): bound ^d

Compound: ferric citrate [Fe-Cit]
- metal exchange rate (FO formed) ([5]; RP-HPLC, 40 min): 45%
- FO bound to YxeB (iron transferred to DFO) ([5]; RP-HPLC): 0.089 nmol/mL sample

Compound: CC(=O)N(O)CCC[C@@H]1NC(=O)CNC(=O)CNC(=O)CNC(=O)[C@H](CCCN(O)C(C)=O)NC(=O)[C@H](CCCN(O)C(C)=O)NC1=O [DFch, desferrichrome] (cyclo(GGG[Orn(N5-OH,N5-Ac)][Orn(N5-OH,N5-Ac)][Orn(N5-OH,N5-Ac)]))
- growth of TC137 compared to wild-type strains TC129 and TC128 (TC137 strain [7]): delayed
- Kd (YxeB-L142-6×His [1]): 104 nM
- growth around a disc containing the siderophore (TC137 strain [8]): did not grow
- Kd (YxeB-S142-6×His [2]): 23 nM
- binding assay (HPLC) (YxeB-S142-6×His [3]): bound ^d
- binding assay (HPLC) (YxeB-L142-6×His [6]): bound ^d

Compound: CC(=O)NCCCCCN(O)C(=O)CCC(=O)NCCCCCN(O)C(=O)CCC(=O)NCCCCCN(O)C(C)=O [AcDFO]
- Kd (YxeB-S142-6×His [2]): 30.7 nM
- binding assay (HPLC) (YxeB-S142-6×His [3]): bound ^d
- binding assay (HPLC) (YxeB-L142-6×His [6]): bound ^d

Compound: CC(=O)N([O-])CCCCCNC(=O)CCC(=O)N([O-])CCCCCNC(=O)CCC(=O)N([O-])CCCCCN.[Fe+3] [FO, ferrioxamine B]
- Kd (YxeB-S142-6×His [9]): 29.1 nM
- metal (Ga, Fe, Cr) contained in the YxeB complexes [10]: > 0.15 nmol/mL reaction solution
- amounts of metal transferred after 5 min incubation [10]: 0.14–0.18 nmol/mL reaction solution
- Ga and Fe transferred to the DFO:YxeB complex [10]: > 70%
- Kd (YxeB-L142-6×His [11]): 38.8 nM
- metal exchange rates or displaced substrate rates [12]: 86%
- substrates bound to YxeB except DFO [12]: 0.172 nmol/mL sample
- metal exchange rates or displaced substrate rates [13]: 83%
- substrates bound to YxeB except DFO [13]: 0.166 nmol/mL sample

Compound: CC(=O)N(O)CCCCCNC(=O)CCC(=O)N(O)CCCCCNC(=O)CCC(=O)N(O)CCCCCN [DFO, desferrioxamine B]
- growth of TC137 compared to wild-type strains TC129 and TC128 (TC137 strain [7]): delayed
- Kd (YxeB-S142-6×His [9]): 35.9 nM
- growth around a disc containing the siderophore (TC137 strain [8]): did not grow
- pFe^III [4]: 26.6

Compound: CC(=O)NCCCCCN(O)C(=O)CCC(=O)NCCCCCN(O)C(=O)CCC(=O)NCCCCCN(O)C(C)=O.[Fe+3] [AcFO]
- Kd (YxeB-L142-6×His [1]; [18]): 25.4 nM
- Kd (YxeB-S142-6×His [2]; [18]): 31.6 nM
- binding assay (HPLC) (YxeB-S142-6×His [3]): bound ^d
- iron exchange between AcFO and DFO without YxeB [14]: did not occur
- exchange amount (FO formed) after 8 min incubation ([5]; 0.2 μM AcFO added, 8 min): approximately 0.2 μM
- incubation time after which iron exchange with YxeB was complete ([5]; 0.2 μM AcFO, 4 μM DFO, 2 μM YxeB-L142-6×His): 2 min
- AcDFO bound to YxeB ([5]; RP-HPLC, 0.2 nmol/mL AcFO added, 40 min): 0.110 nmol/mL sample
- metal exchange rate (FO formed) ([5]; RP-HPLC, 40 min): 77%
- FO bound to YxeB (iron transferred to DFO) ([5]; RP-HPLC): 0.153 nmol/mL sample
- rate of iron-released substrate remaining bound to YxeB ([5]; RP-HPLC, AcDFO after AcFO addition): 55%
- binding assay (HPLC) (YxeB-L142-6×His [6]): bound ^d
- AcDFO bound to YxeB ([15]; 0.2 nmol/mL AcFO added): 0.089 nmol/mL sample
- metal exchange rate (FO formed) ([15]; 0.2 nmol/mL AcFO added): 72%
- FO bound to YxeB (iron transferred to DFO) ([15]; 0.2 nmol/mL AcFO added, 10 min incubation): 0.144 nmol/mL sample
- rate of iron-released substrate remaining bound to YxeB ([15]; AcDFO after AcFO addition): 45%

Compound: CC(=O)N(O)CCCCCNC(=O)CCC(=O)N(O)CCCCCNC(=O)CCC(=O)N(O)CCCCCN.[Ga+3] [Ga-DFO]
- Kd (YxeB-L142-6×His [1]; [18]): 59.2 nM
- Ga or Cr in the cells (import) [16]: contained Ga or Cr in the cells
- metal (Ga, Fe, Cr) contained in the YxeB complexes [10]: > 0.15 nmol/mL reaction solution
- amounts of metal transferred after 5 min incubation [10]: 0.14–0.18 nmol/mL reaction solution
- Ga and Fe transferred to the DFO:YxeB complex [10]: > 70%
- metal exchange rates or displaced substrate rates [12]: 78%
- substrates bound to YxeB except DFO [12]: 0.155 nmol/mL sample
- metal exchange rates or displaced substrate rates [13]: 83%
- substrates bound to YxeB except DFO [13]: 0.165 nmol/mL sample
- Kd (YxeB-S142-6×His [2]; [18]): 44.6 nM
- binding assay (HPLC) (YxeB-S142-6×His [3]): bound ^d
- binding assay (HPLC) (YxeB-L142-6×His [6]): bound ^d

Compound: O=C([O-])CN(CCN(CC(=O)[O-])CC(=O)[O-])CC(=O)[O-].[Fe+3] [Fe-EDTA]
- pFe^III [4]: 23.4
- metal exchange rate (FO formed) ([5]; RP-HPLC, 40 min): ≤ 1%
- FO bound to YxeB (iron transferred to DFO) ([5]; RP-HPLC): 0.003 nmol/mL sample

Compound: O=C(N[C@H]1COC(=O)[C@@H](NC(=O)c2cccc([O-])c2[O-])COC(=O)[C@@H](NC(=O)c2cccc([O-])c2[O-])COC1=O)c1cccc([O-])c1[O-].[Fe+3] [Fe-Ent, Fe-enterobactin]
- pFe^III [4]: 34.3
- metal exchange rate (FO formed) ([5]; RP-HPLC, 40 min): ≤ 5%

Compound: C=CC1=C(C)c2cc3[n-]c(cc4[n-]c(cc5nc(cc1n2)C(C)=C5C=C)c(C)c4CCC(=O)O)c(CCC(=O)O)c3C.O.[Fe+2] [hematin]
- metal exchange rate (FO formed) ([5]; RP-HPLC, 40 min): ≤ 1%
- FO bound to YxeB (iron transferred to DFO) ([5]; RP-HPLC): 0.003 nmol/mL sample

Reference: article PMC4168784 (ACS Chemical Biology, 2014)
